Screening results deposited in PubChem by several laboratories.
EP2 modulator: modulators of human EP2 prostaglandin E2 receptor. P43116. EP2-expressing cells, cAMP HTRF FRET, PGE2 co-stimulation. induction, % at 25 µM. 0.83% of 260,000 active;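 active means compounds whose cAMP rise, as percent of the full-agonist control response, exceeds 60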;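 further: rat C6 glioma line stably carrying human EP2 under a CMV promoter; the protocol text gives 20 µM as final concentration; 100% = response of wells given 1 µM PGE2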
Target sequence (P43116 whole entry, looked up): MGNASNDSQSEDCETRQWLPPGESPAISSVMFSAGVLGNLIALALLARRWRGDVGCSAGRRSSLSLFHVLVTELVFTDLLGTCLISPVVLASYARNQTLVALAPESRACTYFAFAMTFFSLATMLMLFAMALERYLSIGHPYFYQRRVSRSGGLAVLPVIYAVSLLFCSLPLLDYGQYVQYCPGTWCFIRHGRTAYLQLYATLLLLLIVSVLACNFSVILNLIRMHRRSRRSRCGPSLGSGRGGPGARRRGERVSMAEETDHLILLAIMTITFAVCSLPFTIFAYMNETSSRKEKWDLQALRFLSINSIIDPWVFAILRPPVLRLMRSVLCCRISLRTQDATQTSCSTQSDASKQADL
RBBP9 inhibitor: inhibitors of human serine hydrolase RBBP9 | O75884 | recombinant RBBP9, FP-Rh probe fluorescence polarization | inhibition, % at 7.94 µM | 0.2% of 220,000 active;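 active means inhibition above the campaign mean of all tested compounds plus 3 SD, cut at about 14% in these data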;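 further: plate controls were DMSO wells with RBBP9 for no effect and wells lacking RBBP9 protein for full effect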
Target sequence (O75884 whole entry, looked up): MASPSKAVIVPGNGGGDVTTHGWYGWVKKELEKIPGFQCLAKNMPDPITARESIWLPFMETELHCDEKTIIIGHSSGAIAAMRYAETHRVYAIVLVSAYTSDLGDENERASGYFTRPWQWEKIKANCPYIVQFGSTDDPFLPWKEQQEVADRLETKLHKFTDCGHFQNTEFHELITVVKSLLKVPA
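Test system: recombinant human RBBP9; Timing: 30 min then 45 min, 25 °C; Detection: fluorescence polarization; Control set: RBBP9 with DMSO as uninhibited control, no-protein wells as full inhibition; Compound dosing: one concentration, 7.94 µM nominal, 0.794% DMSO; Probe or stimulus: FP-Rh activity-based probe, 375 nM before mixing.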
PGE2 EP2 inh: inhibitors of human EP2 prostaglandin E2 receptor | C6 glioma cells expressing human EP2, cAMP TR-FRET; cells stimulated with saturating PGE2 | inhibition, % at 25 µM | 0.52% of 260,000 active | AID 1422;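 active means percent inhibition above 40 after rounding to a whole number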;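 further: rat C6 glioma host cells with rolipram phosphodiesterase inhibitor present; the protocol text gives 20 µM as final concentration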
ABCG2 inh: inhibitors of human ABCG2 transporter, ABCB1 counter-screen | Q9UNQ0 | 0.1% of 190,000 active | AID 1325 | inhibition, % at 6.6 µM | IgMXP3 cells, JC-1 efflux, flow cytometry;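 active means inhibition above 80%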;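 further: 0% = DMSO and 100% = nicardipine control wells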
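test system = two drug-resistant human cell lines, ABCG2 and ABCB1 | amount = 3 million cells/mL final, two lines in 1:1 ratio | reagent = JC-1 transporter substrate | doses = one concentration, 6.6 µM final | incubation = 10 min at 25 °C | signal = flow cytometric JC-1 green MFI at 530 nm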
ABCB1 inh: inhibitors of human ABCB1 transporter, ABCG2 counter-screen | 0.067% of 190,000 active | CCRF-Adr cells, JC-1 efflux, flow cytometry | AID 1326 | P08183 | inhibition, % at 6.6 µM; in the data active means inhibition above about 40%;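 further: 0% = vehicle and 100% = reference inhibitor; higher value means more JC-1 retained so stronger ABCB1 efflux block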
ABCB1 single pt: confirmation of human ABCB1 transporter inhibitors, ABCG2 counter-screen. 7% of 270 active. CCRF-Adr cells, JC-1 efflux, flow cytometry. inhibition, % at 6.6 µM. AID 1451. shares compounds with ABCG2 inh;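 active means inhibition of pump activity above 50%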;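 further: 0% = DMSO and 100% = nicardipine full pump inhibition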
ABCG2 confirm: confirmation of human ABCG2 transporter inhibitors, ABCB1 counter-screen. IgMXP3 cells, JC-1 efflux, flow cytometry. inhibition, % at 6.6 µM. shares compounds with ABCG2 inh. 6% of 270 active;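 active means inhibition above 50%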;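 further: 0% = DMSO wells and 100% = nicardipine pump inhibitor wells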
IgMXP3 autofluor: counter-screen for ABCG2 inhibitors: compound fluorescence in IgMXP3 cells; shares compounds with ABCG2 inh; compound autofluorescence 488/530 nm, flow; stronger effect = higher value; fluorescence at 6.6 µM; 30% of 270 active;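 active means fluorescence in ABCG2-expressing cells above the plate's control-well mean plus 3 SD, cut at about 15 in these data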;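 further: median cell fluorescence with compound minus that of DMSO-treated control cells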
CCRF-Adr fluor: CCRF-Adr autofluorescence flag for ABCB1 confirmation | shares compounds with ABCG2 inh | CCRF-Adr cells, compound autofluorescence 488/530 nm, flow cytometry; stronger effect = higher value | fluorescence at 6.6 µM | 30% of 270 active | AID 1483;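 active means fluorescence beyond the plate control mean plus 3 SD, with a fluorescence-to-maximum score over 2, cut at about 25 in these data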
* hit, by the source's call; nt = no result given; + = active, no number. Compounds with a hit are over-represented: about 1.5% of the library has one in this group of screens.

SMILES | EP2 modulator | RBBP9 inhibitor | PGE2 EP2 inh | ABCG2 inh | ABCB1 inh | ABCB1 single pt | ABCG2 confirm | IgMXP3 autofluor | CCRF-Adr fluor
COc1ccc(/C=N/Nc2cc(=O)n(C)c(=O)n2C)cc1OC | 8 | -3 | 11 | 88* | 3 | 2 | 48 | 23* | 7.9
CCN(CC)C1=CC2=CC(=C(C#N)C#N)CCC2CC1 (configuration not stated) | -20 | -1 | 5 | 43 | 84* | 24 | 74* | 19* | 40*
NC(=O)NC(c1ccccc1)c1cccc2ccccc12 (configuration not stated) | 13 | 4 | -4 | 2 | 1 | nt | nt | nt | nt
CC(C)(C)C1=NN(CC(=O)NCCn2cccn2)C(=O)c2cc3ccccc3n2C1 | -13 | nt | 5 | nt | nt | nt | nt | nt | nt
CCC1(C)Cc2ccccc2-c2nc3n(c(=O)c21)CCCCC3 (configuration not stated) | 57 | -10 | 9 | 9 | 1 | nt | nt | nt | nt
O=C(Nc1cccc(Cl)c1)Nc1ccc2c(c1)OCO2 | -9 | 0 | 6 | 74 | 1 | 10 | 18 | 8.7 | 12
Cc1cc(C)c(C(=O)COC(=O)CCNS(=O)(=O)c2c(Cl)cccc2Cl)cc1C | -40 | -5 | 5 | 97* | 3 | 10 | 47 | -1.8 | -4.9
O=C(Nc1nnc(Cc2cccc(F)c2)s1)c1cc2ccccc2c(=O)s1 | -50 | nt | 10 | nt | nt | nt | nt | nt | nt
CCC(Cc1ccccc1)n1c(=S)[nH]c2ccccc2c1=O (configuration not stated) | -23 | -7 | 11 | 100* | 31 | -10 | 3 | 23* | 57*
Cc1noc(C)c1CCC(=O)N[C@@H](C)Cn1nc(-c2cccs2)oc1=O | 6 | nt | 1 | nt | nt | nt | nt | nt | nt
Cc1cccc(Nc2nc(NCc3ccco3)nc(N)c2[N+](=O)[O-])c1 | 33 | -5 | 14 | nt | nt | nt | nt | nt | nt
Cc1cc2ccccc2n2c(=O)n(CCNC(=O)c3c(Cl)cnn3C)nc12 | -10 | nt | 6 | nt | nt | nt | nt | nt | nt
S=c1sc2c(s1)SC1C(CC3C4C=CC(C4)C31)S2 (configuration not stated) | 38 | nt | 12 | nt | nt | nt | nt | nt | nt
CCOc1ccccc1NC(=O)C(OC(=O)c1ccc(N(C)C)cc1)c1ccccc1 (configuration not stated) | 28 | -6 | 8 | 117* | 5 | 38 | 63* | 2.2 | 21
COc1cccc(C2C(C(=O)Nc3nc4ccccc4s3)=C(C)NC3=C2C(=O)CC(C)(C)C3)c1OC (configuration not stated) | 2 | -6 | 22 | 6 | 45* | 59* | 12 | 29* | 4.3
CCN1/C(=C/c2ccc3cc(C)ccc3[n+]2CC)Sc2cc(C)ccc21 | -72 | -18 | 80* | + | 10 | 114* | 8 | 118* | 187*
COc1ccc2c(c1)C(=NO)c1cc(OC)ccc1-2 | -17 | -15 | 14 | 1 | 0 | nt | nt | nt | nt
Clc1ccccc1C(c1nnnn1C1CCCC1)N1CCN(Cc2ccc3c(c2)OCO3)CC1 (configuration not stated) | -1 | nt | 6 | nt | nt | nt | nt | nt | nt
CCCNC(=O)Cn1c(=O)/c(=C\c2ccc(-c3ccc([N+](=O)[O-])cc3)o2)s/c1=C\C(=O)C(C)(C)C | 3 | -3 | 11 | 159* | 129* | -90 | -116 | 524* | 441*
COc1cccc(-n2c(SCC(=O)N(C(C)C)C(C)C)nnc2-c2ccncc2)c1 | -17 | nt | 20 | nt | nt | nt | nt | nt | nt
COc1cccc(NC(=O)Nc2ccncc2)c1 | -39 | -6 | 6 | 59 | 44* | 1 | 29 | 0.96 | 5
CC(C)NC(=O)Cn1nc(-c2cccs2)n(-c2cccnc2)c1=O | -10 | nt | 9 | nt | nt | nt | nt | nt | nt
CCOC(=O)c1cc(-c2ccc(Cl)cc2)nc2onc(C)c12 | 23 | -5 | nt | 83* | 1 | 2 | 37 | 2.5 | 9.5
COc1cc(CN2CCc3nc(N4CCCC(C)C4)[nH]c(=O)c3C2)ccc1O (configuration not stated) | 3 | nt | 8 | nt | nt | nt | nt | nt | nt
COc1cc(SC)ccc1C(=O)Nc1ccccc1 | 8 | 3 | 7 | 84* | -1 | 3 | 36 | 18* | 30*
SMILES | EP2 modulator | RBBP9 inhibitor | PGE2 EP2 inh | ABCG2 inh | ABCB1 inh | ABCB1 single pt | ABCG2 confirm | IgMXP3 autofluor | CCRF-Adr fluor
CC12COC3(C(=O)Nc4ccc([N+](=O)[O-])cc4)CC1CCC32C (configuration not stated) | 3 | -2 | 4 | 112* | 3 | 3 | 40 | -2.3 | -4.5
CCOC(=O)c1c(-c2ccc(C)o2)csc1NC(=O)CN1CCN(CC)CC1 | -4 | -6 | 10 | 20 | 2 | nt | nt | nt | nt
COc1cc(/C=C2/CCc3ccccc3C2=O)cc(OC)c1OC | 43 | -3 | 15 | 87* | 7 | 2 | 44 | -1.6 | -1.7
COc1cc(/C=C2\CCc3ccccc3C2=O)cc(OC)c1OC | 23 | -3 | 11 | 10 | 2 | nt | nt | nt | nt
COc1ccc2cc3cc(C(=O)Nc4ccccc4N4CCN(C)CC4)oc3nc2c1 | -20 | -12 | 30 | 53 | 47* | 25 | 18 | 11 | -1.4
CCc1ccc(OCC(=O)N/N=C(\C)c2ccc(OC(F)F)cc2)cc1 | -38 | -2 | 8 | 104* | 4 | -9 | 17 | 15* | 12
CCOC(=O)c1cccc(NC(=O)c2cccnc2)c1 | 4 | -6 | 6 | 2 | 0 | nt | nt | nt | nt
O=C(CSc1nnc2c3c4c(sc3ncn12)CCCC4)N1CCc2ccccc2C1 | -78 | nt | 5 | nt | nt | nt | nt | nt | nt
CCC(C)n1c(=S)[nH]c2ccccc2c1=O (configuration not stated) | -52 | 5 | 7 | 4 | 0 | nt | nt | nt | nt
CCOc1ccc(C(O)CN2CCC(O)(c3ccc(F)cc3)CC2)cc1 (configuration not stated) | -31 | nt | 2 | nt | nt | nt | nt | nt | nt
CCOC(=O)c1c(-c2ccc(C)cc2)csc1NC(=O)/C(C#N)=C/c1ccc(O)c(OC)c1 | 36 | 4 | 7 | 132* | 117* | 1 | 21 | 80* | 222*
CCOC(=O)C1=C(C)OC(N)=C(C#N)C1c1ccc(OCC(=O)N2CCCC2)cc1 (configuration not stated) | -27 | nt | 7 | nt | nt | nt | nt | nt | nt
CCc1nnc(NC(=O)c2cc(S(=O)(=O)N3CCOCC3)ccc2N2CCCCC2)s1 | 18 | -2 | 3 | 77 | 69* | 3 | 15 | -1 | -0.79
CN(C)c1ccc(/C=C/C(=O)c2cccc(Br)c2)cc1 | 4 | -15 | 9 | 42 | 26 | 6 | 17 | 19* | 103*
CC1=CC(C)(C)n2c(O)c(N=NC(N)=S)c3c(C)c(C)cc1c32 | -10 | -5 | 2 | nt | nt | nt | nt | nt | nt
C=CCn1c(N2CCC(C(=O)NCCCOC)CC2)nc2ccccc21 | -35 | nt | 5 | nt | nt | nt | nt | nt | nt
